Columns and labels:
Rattus norvegicus [1] = test: Analgesic activity in Wistar albino rat […] assessed as increase in reaction time for tail withdrawal at 100 mg/kg, po after 180 mins by tail flick method; format: functional
Rattus norvegicus [2] = test: Analgesic activity in Wistar albino rat […] assessed as reaction time for tail withdrawal at 100 mg/kg, po after 300 mins by tail flick method; format: functional
Summary of the method: (§1)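 Rat tail-flick test: latency for the rat to withdraw its tail from hot water at 55 ± 0.5 °C. Drugs given orally. Reaction time in seconds read at 60, 90, 120 and 300 min after dosing. Treated animals compared with control and with a nimesulide standard. Wistar albino rats, 150-200 g, either sex; food withdrawn 12 h before and during testing.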

Rattus norvegicus [3] = test: Analgesic activity in Wistar albino rat […] assessed as increase in reaction time for tail withdrawal at 100 mg/kg, po after 300 mins by tail flick method; format: functional; summary of the method: as §1
Rattus norvegicus [4] = test: Toxicity in Wistar albino rat assessed as mortality up to 3 g/kg, po after 24 hrs; format: organism-based; details: in vivo, 3000 mg/kg
Summary of the method: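 Albino rats of either sex, six per group, dosed orally from 100 up to 3000 mg kg^-1 body weight. Animals were watched continuously for 8 h for signs of acute toxicity such as altered motor activity, ataxia, tremors, convulsions, sedation and lacrimation, and were checked for mortality over a 24 h period. Food was withheld for 12 h before dosing.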

Rattus norvegicus [5] = test: Toxicity in Wistar albino rat assessed as effect on motor activity up to 3 g/kg, po after 8 hrs; format: organism-based; details: in vivo, 3000 mg/kg
Summary of the method: (§2)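 Acute toxicity: albino rats of either sex in groups of six, oral doses from 100 up to 3000 mg kg^-1. Rats observed continuously for 8 h for changes in motor activity, ataxia, tremors, convulsions, sedation and lacrimation. Ulceration and haemorrhagic spots also inspected.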

Rattus norvegicus [6] = test: Toxicity in Wistar albino rat assessed as induction of sedation up to 3 g/kg, po after 8 hrs; format: organism-based; details: in vivo, 3000 mg/kg; summary of the method: as §2
Rattus norvegicus [7] = test: Toxicity in Wistar albino rat assessed as induction of convulsions and tremors up to 3 g/kg, po after 8 hrs; format: organism-based; details: in vivo, 3000 mg/kg; summary of the method: as §2
Rattus norvegicus [8] = test: Toxicity in Wistar albino rat assessed as induction of gastric ulceration up to 3 g/kg, po after 8 hrs; format: organism-based, Stomach; details: in vivo, 3000 mg/kg; summary of the method: as §2
Rattus norvegicus [9] = test: Toxicity in Wistar albino rat assessed as induction of haemorrhagic spots up to 3 g/kg, po after 8 hrs; format: organism-based; details: in vivo, 3000 mg/kg; summary of the method: as §2
Rattus norvegicus [10] = test: Antiinflammatory activity in Wistar albino rat assessed as inhibition of carrageenan-induced paw oedema at 100 mg/kg, po measured 0.5 hrs after carrageenan challenge; format: functional
Summary of the method: (§3)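 Albino rats, 6 per group, dosed orally at 100 mg kg^-1; ibuprofen 100 mg kg^-1 as standard. One hour after dosing, 0.1 ml of 1% carrageenan with 2% gum acacia in normal saline injected subplantar into the right hind paw. Paw volume measured by plethysmometer; % inhibition versus control calculated. One-way ANOVA with Dunnett's t test.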

Rattus norvegicus [11] = test: Antiinflammatory activity in Wistar albino rat assessed as inhibition of carrageenan-induced paw oedema at 100 mg/kg, po measured 1 hr after carrageenan challenge; format: functional; summary of the method: as §3
Rattus norvegicus [12] = test: Antiinflammatory activity in Wistar albino rat assessed as inhibition of carrageenan-induced paw oedema at 100 mg/kg, po measured 2 hrs after carrageenan challenge; format: functional; summary of the method: as §3
Rattus norvegicus [13] = test: Antiinflammatory activity in Wistar albino rat assessed as inhibition of carrageenan-induced paw oedema at 100 mg/kg, po measured 3 hrs after carrageenan challenge; format: functional; summary of the method: as §3
Rattus norvegicus [14] = test: Antiinflammatory activity in Wistar albino rat assessed as inhibition of carrageenan-induced paw oedema at 100 mg/kg, po measured 4 hrs after carrageenan challenge; format: functional; summary of the method: as §3
Rattus norvegicus [15] = test: Antiinflammatory activity in Wistar albino rat assessed as inhibition of carrageenan-induced paw oedema at 100 mg/kg, po measured 5 hrs after carrageenan challenge; format: functional; summary of the method: as §3
Rattus norvegicus [16] = test: Analgesic activity in Wistar albino rat […] assessed as reaction time for tail withdrawal at 100 mg/kg, po after 30 mins by tail flick method; format: functional
Rattus norvegicus [17] = test: Analgesic activity in Wistar albino rat […] assessed as reaction time for tail withdrawal at 100 mg/kg, po after 60 mins by tail flick method; format: functional; summary of the method: as §1
Rattus norvegicus [18] = test: Analgesic activity in Wistar albino rat […] assessed as reaction time for tail withdrawal at 100 mg/kg, po after 120 mins by tail flick method; format: functional; summary of the method: as §1
Rattus norvegicus [19] = test: Analgesic activity in Wistar albino rat […] assessed as reaction time for tail withdrawal at 100 mg/kg, po after 180 mins by tail flick method; format: functional

Compound | Activity (Rattus norvegicus [1]) | Activity (Rattus norvegicus [2]) | Activity (Rattus norvegicus [3]) | Activity (Rattus norvegicus [4]) | Activity (Rattus norvegicus [5]) | Activity (Rattus norvegicus [6]) | Activity (Rattus norvegicus [7]) | Activity (Rattus norvegicus [8]) | Activity (Rattus norvegicus [9]) | inhibition in vivo at 100 mg/kg (Rattus norvegicus [10]) | inhibition in vivo at 100 mg/kg (Rattus norvegicus [11]) | inhibition in vivo at 100 mg/kg (Rattus norvegicus [12]) | inhibition in vivo at 100 mg/kg (Rattus norvegicus [13]) | inhibition in vivo at 100 mg/kg (Rattus norvegicus [14]) | inhibition in vivo at 100 mg/kg (Rattus norvegicus [15]) | Activity (Rattus norvegicus [16]) | Activity (Rattus norvegicus [17]) | Activity (Rattus norvegicus [18]) | Activity (Rattus norvegicus [19])
Cc1ccc2c(Cc3nn4c(C#N)c(-c5ccc(Cl)cc5)nc4s3)coc2c1 | 207.49% | 7.167 s | 167.12% | Non-toxic | Non-toxic | Non-toxic | Non-toxic | Non-toxic | Non-toxic | 4.77% | 13.4% | 28% | 43.4% | 51.2% | 53.5% | 3.7 s | 4.067 s | 6.617 s | 8.25 s
Cc1ccc2c(Cc3nn4c(CO)c(-c5ccc(Br)cc5)nc4s3)coc2c1 | 177.3% | 6.067 s | 126.12% | Non-toxic | Non-toxic | Non-toxic | Non-toxic | Non-toxic | Non-toxic | 2.38% | 7.2% | 13.1% | 36.6% | 44.9% | 47.3% | 3.667 s | 4.583 s | 5.917 s | 7.4 s
Cc1ccc2c(Cc3nn4c(/C=N/O)c(-c5ccc(Cl)cc5)nc4s3)coc2c1 | 1.26% | 2.6 s | -3.09% | Non-toxic | Non-toxic | Non-toxic | Non-toxic | Non-toxic | Non-toxic | 6% | 5.19% | 11.2% | 10% | 11.1% | 31% | 2.483 s | 2.667 s | 2.633 s | 2.717 s

From ChEMBL document CHEMBL1140193, “Synthesis and anti-inflammatory evaluation of methylene bridged benzofuranyl imidazo[2,1-b][1,3,4]thiadiazoles” (Eur J Med Chem, 2008)
